Assays:
[1] = target: T1, 5-hydroxytryptamine receptor 1A (Rattus norvegicus, UniProt P19327); assay: Tested for binding affinity against 5-hydroxytryptamine 1A receptor from rat frontal cortical regions using [3H]8-OH-DPAT as radioligand
T1 sequence (P19327 whole entry): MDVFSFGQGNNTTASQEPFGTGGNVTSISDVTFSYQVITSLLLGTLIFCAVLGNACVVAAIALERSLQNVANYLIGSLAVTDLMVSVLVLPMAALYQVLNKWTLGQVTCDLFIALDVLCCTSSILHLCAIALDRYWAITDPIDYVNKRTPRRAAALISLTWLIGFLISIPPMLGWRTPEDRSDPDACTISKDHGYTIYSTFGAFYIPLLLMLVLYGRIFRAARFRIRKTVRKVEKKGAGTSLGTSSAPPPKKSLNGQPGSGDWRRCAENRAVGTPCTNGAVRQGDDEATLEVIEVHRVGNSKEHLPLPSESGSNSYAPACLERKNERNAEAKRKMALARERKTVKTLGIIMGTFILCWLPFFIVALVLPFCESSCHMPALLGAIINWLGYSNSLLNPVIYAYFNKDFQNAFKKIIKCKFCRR

[2] = target: Serotonin 2 (5-HT2) receptor (Rattus norvegicus, UniProt P30994+P08909+P14842); assay: Tested for binding affinity against 5-hydroxytryptamine 2 receptor from rat frontal cortical regions using [3H]ketanserin as radioligand; assay type: protein assay
Method in brief: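 Frontal cortex from male Sprague-Dawley rats was homogenized in Tris HCl/EDTA/MgCl2 buffer, pH 7.4, containing ascorbate and pargyline. Each triplicate tube held 5 mg wet tissue and 0.4 nM [3H]ketanserin, with nonspecific binding defined by 1.0 µM cinanserin. Incubation was 15 min at 37 °C, then glass-fiber filtration and an ice-cold wash. IC50 was converted to Ki using radioligand KD from saturation experiments.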

[3] = target: Serotonin 2 (5-HT2) receptor (Rattus norvegicus) (UniProt P30994+P08909+P14842); assay: Selectivity ratio, Ki against 5-HT1C versus 5-HT2; assay type: protein assay
Method in brief: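 Rat frontal cortex homogenate (male Sprague-Dawley) was washed and preincubated 15 min at 37 °C in 50 mM Tris HCl, 0.5 mM EDTA, 10 mM MgCl2, pH 7.4, with 0.1% ascorbate and 10^-6 M pargyline. […] Nonspecific binding was set with 1.0 µM mianserin. Tubes ran 15 min at 37 °C in triplicate before filtration.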

[4] = target: T2, 5-hydroxytryptamine receptor 2C (Rattus norvegicus, UniProt P08909); assay: Tested for binding affinity against 5-hydroxytryptamine 1C receptor from rat frontal cortical regions using [3H]mesulergine as radioligand
T2 sequence (P08909 whole entry): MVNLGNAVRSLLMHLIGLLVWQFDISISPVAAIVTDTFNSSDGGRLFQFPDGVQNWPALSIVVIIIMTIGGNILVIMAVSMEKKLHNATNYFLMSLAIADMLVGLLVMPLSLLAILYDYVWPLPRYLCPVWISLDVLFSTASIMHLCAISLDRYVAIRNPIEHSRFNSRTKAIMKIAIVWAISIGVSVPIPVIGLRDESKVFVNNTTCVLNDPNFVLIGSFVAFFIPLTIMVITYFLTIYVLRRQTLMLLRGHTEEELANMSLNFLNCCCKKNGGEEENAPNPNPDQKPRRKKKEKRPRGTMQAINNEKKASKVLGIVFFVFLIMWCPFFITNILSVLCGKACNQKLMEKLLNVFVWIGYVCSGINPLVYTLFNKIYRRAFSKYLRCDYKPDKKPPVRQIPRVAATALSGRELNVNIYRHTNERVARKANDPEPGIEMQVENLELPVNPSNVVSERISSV
Method in brief: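 Rat frontal cortex homogenate (male Sprague-Dawley) was washed and preincubated 15 min at 37 °C in 50 mM Tris HCl, 0.5 mM EDTA, 10 mM MgCl2, pH 7.4, with 0.1% ascorbate and 10^-6 M pargyline. Nonspecific binding was set with 1.0 µM mianserin. Tubes ran 15 min at 37 °C in triplicate before filtration.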

[5] = target: D(2) dopamine receptor (Homo sapiens, UniProt P14416); assay: Tested for binding affinity against dopamine receptor D2
[6] = target: D(1A) dopamine receptor (Mus musculus, UniProt Q61616); assay: Tested for binding affinity against dopamine receptor D1
Sequence of D(1A) dopamine receptor (Q61616 whole entry): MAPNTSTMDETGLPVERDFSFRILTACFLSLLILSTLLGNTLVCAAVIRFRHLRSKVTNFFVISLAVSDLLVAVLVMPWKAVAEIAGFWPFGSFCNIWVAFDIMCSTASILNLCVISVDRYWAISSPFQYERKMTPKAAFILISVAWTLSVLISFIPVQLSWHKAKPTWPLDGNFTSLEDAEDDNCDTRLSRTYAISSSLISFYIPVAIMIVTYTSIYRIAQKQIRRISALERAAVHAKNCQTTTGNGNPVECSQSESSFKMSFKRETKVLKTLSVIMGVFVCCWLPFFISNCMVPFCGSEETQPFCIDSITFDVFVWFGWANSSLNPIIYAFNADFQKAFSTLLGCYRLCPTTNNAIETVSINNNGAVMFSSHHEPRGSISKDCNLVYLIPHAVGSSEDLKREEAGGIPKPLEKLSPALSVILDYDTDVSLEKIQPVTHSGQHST

Sequence of Serotonin 2 (5-HT2) receptor (Rattus norvegicus) (P14842 whole entry, looked up, one chain of several): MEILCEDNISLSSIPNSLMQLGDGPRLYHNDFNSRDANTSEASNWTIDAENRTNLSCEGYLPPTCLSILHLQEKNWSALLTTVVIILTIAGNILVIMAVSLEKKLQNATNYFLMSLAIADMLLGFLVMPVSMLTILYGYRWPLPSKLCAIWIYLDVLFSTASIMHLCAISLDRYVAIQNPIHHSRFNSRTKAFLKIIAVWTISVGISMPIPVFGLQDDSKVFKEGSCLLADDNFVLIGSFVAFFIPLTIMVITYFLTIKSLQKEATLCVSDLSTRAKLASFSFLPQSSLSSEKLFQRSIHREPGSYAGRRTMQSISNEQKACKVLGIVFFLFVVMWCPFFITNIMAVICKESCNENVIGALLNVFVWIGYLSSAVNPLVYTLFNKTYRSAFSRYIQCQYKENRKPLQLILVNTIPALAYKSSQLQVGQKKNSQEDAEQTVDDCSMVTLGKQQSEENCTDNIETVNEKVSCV
Sequence of Serotonin 2 (5-HT2) receptor (Rattus norvegicus) (P30994 whole entry, looked up, one chain of several): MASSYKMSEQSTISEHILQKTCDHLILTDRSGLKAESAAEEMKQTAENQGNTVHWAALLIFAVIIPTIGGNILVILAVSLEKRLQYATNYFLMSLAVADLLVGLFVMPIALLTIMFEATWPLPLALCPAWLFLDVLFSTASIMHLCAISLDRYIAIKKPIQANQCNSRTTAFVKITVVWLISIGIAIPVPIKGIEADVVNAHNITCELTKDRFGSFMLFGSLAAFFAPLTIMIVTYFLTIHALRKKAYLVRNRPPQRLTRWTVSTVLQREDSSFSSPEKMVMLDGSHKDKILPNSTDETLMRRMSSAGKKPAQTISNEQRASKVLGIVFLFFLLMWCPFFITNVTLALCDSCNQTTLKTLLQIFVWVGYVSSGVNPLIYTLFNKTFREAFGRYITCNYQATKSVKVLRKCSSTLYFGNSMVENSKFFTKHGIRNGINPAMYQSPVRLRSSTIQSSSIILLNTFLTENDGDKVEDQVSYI
Sequence of D(2) dopamine receptor (P14416 whole entry): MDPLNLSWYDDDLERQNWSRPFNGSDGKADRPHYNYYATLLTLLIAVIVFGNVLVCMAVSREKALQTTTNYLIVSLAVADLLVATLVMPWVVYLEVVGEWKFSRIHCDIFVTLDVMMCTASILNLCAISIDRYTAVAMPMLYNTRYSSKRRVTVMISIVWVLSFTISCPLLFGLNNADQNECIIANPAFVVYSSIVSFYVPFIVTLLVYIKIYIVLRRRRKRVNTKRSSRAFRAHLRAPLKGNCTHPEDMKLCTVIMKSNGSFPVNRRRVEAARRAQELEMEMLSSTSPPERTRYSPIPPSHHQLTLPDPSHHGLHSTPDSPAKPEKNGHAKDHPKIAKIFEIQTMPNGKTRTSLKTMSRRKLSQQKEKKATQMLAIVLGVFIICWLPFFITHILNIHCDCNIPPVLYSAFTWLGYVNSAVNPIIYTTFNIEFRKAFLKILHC

SMILES | Ki [1] | Ki [2] | Ratio [3] | Ki [4] | Ki [5] | Ki [6]
O=C(CCCN1CCC(C(=O)c2ccc(F)cc2)CC1)c1ccc(F)cc1 [LENPERONE] | 305 nM |  |  |  |  | 
NCCCOc1ccc(F)cc1 |  | 1400 nM | > 5 | > 10 µM |  | 
O=C1NCN(c2ccccc2)C12CCN(CCCCc1ccc(F)cc1)CC2 | 110 nM | 5 nM | 650 | 3.2 µM |  | 
O=C1NCN(c2ccccc2)C12CCN(CCCOc1ccc([N+](=O)[O-])cc1)CC2 | 1160 nM | 600 nM | > 10 | > 10 µM |  | 
O=C(CCCN1CCC(NC(=O)c2ccccc2)CC1)c1ccc(F)cc1 |  | 70 nM | > 140 | > 10 µM |  | 
O=C1NCN(c2ccccc2)C12CCNCC2 | > 10000 nM | > 10000 nM |  | > 10 µM |  | 
O=C(c1ccc(F)cc1)C1CCN(CCCOc2ccc(F)cc2)CC1 | 285 nM | 8 nM | 40 | 0.335 µM |  | 
Fc1ccc(OCCCN2CCC(Nc3ccccc3)CC2)cc1 | 120 nM | 88 nM | 40 | 3.6 µM |  | 
COc1ccc(OCCCN2CCC3(CC2)C(=O)NCN3c2ccccc2)cc1 | 445 nM | 1000 nM | > 10 | > 10 µM |  | 
O=C(NC1CCN(CCCOc2ccc(F)cc2)CC1)c1ccccc1 |  | 70 nM | > 140 | > 10 µM |  | 
O=C1NCN(c2ccccc2)C12CCN(CCCc1ccccc1)CC2 | 105 nM | 230 nM | > 30 | > 10 µM |  | 
O=C(Nc1ccccc1)C1CCN(CCCOc2ccc(F)cc2)CC1 |  | 95 nM | > 100 | > 10 µM |  | 
CN(C)CCCC(=O)c1ccc(F)cc1 |  | 80 nM | 40 | 3.3 µM |  | 
O=C(CCCN1CCCCC1)c1ccc(F)cc1 [PRIMAPERONE] | > 10000 nM | 140 nM | > 70 | > 10 µM |  | 
O=C1NCN(c2ccccc2)C12CCN(CCCCOc1ccccc1)CC2 | 30 nM | 325 nM | > 30 | > 10 µM |  | 
CN(C)CCCOc1ccc(F)cc1 |  | 295 nM | > 30 | > 10 µM |  | 
O=C1NCN(c2ccccc2)C12CCN(CCCOc1ccccc1)CC2 | 75 nM | 5 nM | > 2000 | > 10 µM |  | 
NCCCC(=O)c1ccc(F)cc1 | > 100000 nM | > 100000 nM |  | > 100 µM |  | 
O=C1NCN(c2ccccc2)C12CCN(CCCOc1ccc(F)cc1)CC2 [SPIRAMIDE] | 50 nM | 2 nM | 2100 | 4.3 µM | 3 nM | 2530 nM
O=C(CCCN1CCC(Cc2ccccc2)CC1)c1ccc(F)cc1 | 180 nM | 50 nM | 35 | 1.65 µM |  | 
c1ccc(CCCCN2CCN(c3ccccc3)CC2)cc1 | 1 nM |  |  |  |  | 
CN(c1ccccc1)C1CCN(CCCOc2ccc(F)cc2)CC1 | 110 nM | 32 nM | 90 | 2.87 µM |  | 
O=C1NCN(c2ccccc2)C12CCN(CCc1ccccc1)CC2 | 1020 nM | 570 nM | 10 | 6 µM |  | 
O=C1NCN(c2ccccc2)C12CCN(CCCCc1ccccc1)CC2 | 85 nM | 30 nM | > 300 | > 10 µM |  | 
O=C(CCCN1CCC2(CC1)C(=O)NCN2c1ccccc1)c1ccc(F)cc1 [SPIPERONE] | 49 nM |  |  |  |  | 

From ChEMBL document CHEMBL1126779, “Antagonism of 1-(2,5-dimethoxy-4-methylphenyl)-2-aminopropane stimulus with a newly identified 5-HT2- versus 5-HT1C-selective antagonist” (J Med Chem, 1993)
